Data set [1] deals with Mus musculus. The data set is described as follows: Protection against […] C57BL/6 mouse model assessed as decrease in NGAL level at 1 mg/kg, ip administered thrice a week prior to induction of bilateral ischemia-reperfusion injury measured after 6 days by Western blot analysis. The following applies: time 6.0 day. Type of data set: functional, organism-based. (In general: In western blotting, separated proteins are transferred to a membrane and probed.)

Data set [2] relates to Mus musculus. The data set is described as follows: Protection against […] C57BL/6 mouse model assessed as decrease in cyt C level at 1 mg/kg, ip administered thrice a week prior to induction of bilateral ischemia-reperfusion injury measured after 6 days by IHC analysis. Type of data set: functional, organism-based. The following applies: time 6.0 day.

In the next data set the test system is Epithelial cell. Nature of the data set: Reversal of H2O2-induced IL-1beta mRNA level in human tubular epithelial cells at 10 to 100 nM by qPCR analysis. The data set is classed as functional, cell-based. As to conditions: dose 10-100 nM.
Data set [3] deals with Mus musculus. The data set is described as follows: Protection against […] C57BL/6 mouse model assessed as reduction in serum creatinine level at 1 mg/kg, ip administered thrice a week prior to induction of bilateral ischemia-reperfusion injury measured after 6 days. The data set is classed as functional, organism-based. The following applies: time 6.0 day.

In data set [4] the test system is Mus musculus. The data set is described as follows: Protection against […] C57BL/6 mouse model assessed as reduction in inflammatory cell infiltration at 1 mg/kg, ip administered thrice a week prior to induction of bilateral ischemia-reperfusion injury measured after 6 days by IHC analysis. The following applies: time 6.0 day. Type of data set: functional, organism-based.

Data set [5] relates to Mus musculus. Nature of the data set: Protection against colistin-induced nephrotoxicity in C57BL/6 mouse model assessed as reduction in tubular dilation at 1 mg/kg, ip administered once every other day measured after 7 days by […] analysis. Type of data set: functional, organism-based. The following applies: time 7.0 day. The essentials:
(§1)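 Seven-week-old male C57BL/6 mice got colistin 20 mg/kg SC daily for 7 days plus peptide 1 mg/kg intraperitoneally every other day; groups of n = 5 (control, colistin, colistin + peptide). Kidneys were taken at day 7. Cytochrome C was detected by immunohistochemistry (citrate antigen retrieval, HRP-polymer detection, hematoxylin counterstain). Sections were also stained with PAS and Masson's trichrome to score histologic damage and fibrosis.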

Data set [6] relates to Mus musculus. Nature of the data set: Protection against […] C57BL/6 mouse model assessed as decrease in NGAL level at 1 mg/kg, ip administered thrice a week prior to induction of bilateral ischemia-reperfusion injury measured after 6 days by IHC analysis. The data set is classed as functional, organism-based. As to conditions: time 6.0 day.
The subject of data set [7] is Mus musculus. The data set is described as follows: Protection against colistin-induced nephrotoxicity in C57BL/6 mouse model assessed as reduction in blood creatinine level at 1 mg/kg, ip administered once every other day measured upto 7 days. The data set is classed as functional, organism-based. The following applies: time <= 7.0 day. The essentials:
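Male C57BL/6 mice, 7 weeks: colistin 20 mg/kg sc daily for 7 days, peptide 1 mg/kg ip every other day, n = 5 per group. BUN by autoanalyzer and creatinine by modified Jaffe reaction after 7 days; mean ± SEM.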

The nature of data set [8]: Drug localization in lysosomes of human HeLa cells at 100 nM incubated for 3 hrs by NAO probe based analysis. The data set is classed as ADME, subcellular, Lysosome. As to conditions: 0.1 µM. The method in brief: (§2)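 HeLa cells given TAMRA-labelled peptide 100 nM for 3 h and cardiolipin stained with NAO (100 nM, 1 h), with or without 20 μM CCCP for 30 min; LysoTracker 50 nM. Confocal images, Pearson r from five independent images (63×) per condition.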

Data set [9] relates to Mus musculus. Nature of the data set: Protection against colistin-induced nephrotoxicity in C57BL/6 mouse model assessed as reduction in 8-OHdG level at 1 mg/kg, ip administered once every other day measured after 7 days by IHC analysis. Type of data set: functional, organism-based. The following applies: time 7.0 day. The essentials:
(§3)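 Male C57BL/6 mice, 7 weeks: colistin 20 mg/kg sc daily for 7 days, peptide 1 mg/kg ip once every other day, n = 5 per group. Day-7 kidney sections, citrate antigen retrieval, immunohistochemistry with HRP polymer secondary and hematoxylin counterstain; PAS and Masson's trichrome for damage.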

In a further data set the test system is HeLa. The data set is described as follows: Reversal of H2O2-induced mitochondrial damage in human HeLa cells assessed as formation of long cristae at 50 to 100 nM preincubated for 2 hrs followed by H2O2 addition for 2 hrs by TEM analysis. Type of data set: functional, cell-based. As to conditions: dose 50-100 nM, time 4.0 hrs. The essentials: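 HeLa cells were pretreated with 50 or 100 nM peptide for 2 h, then exposed to 0.5 mM H2O2 for 2 h. They were fixed in Karnovsky's fixative (pH 7.2), postfixed in osmium, embedded in Spurr's resin and stained with uranyl acetate/lead citrate for TEM. Cristae longer than 0.5 μm were counted from at least 50 mitochondrial images.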

The subject of data set [10] is Mus musculus. Nature of the data set: Protection against colistin-induced nephrotoxicity in C57BL/6 mouse model assessed as reduction in tubular casts at 1 mg/kg, ip administered once every other day measured after 7 days by […] analysis. As to conditions: time 7.0 day. The data set is classed as functional, organism-based. The essentials:
as §1

The test system of a further data set is Mitochondria. The data set is described as follows: Inhibition of antimycin A-induced mitochondrial ROS generation in human HeLa cells incubated for 190 mins followed by antimycin A addition measured after 90 mins by MitoSOX probe based analysis. Type of data set: functional. As to conditions: dose lower […], dose upper 10.0 nM. The method in brief:
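HeLa cells seeded, stained 24 h later with MitoSOX 5 μM for 10 min, washed, HBSS, read on plate reader at 37 °C (Ex/Em 510/580 nm).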

A short description of data set [11]: Drug localization in endosomes of human HeLa cells expressing endosome markers at 100 nM incubated for 3 hrs by GFP based analysis. Type of data set: ADME, subcellular. As to conditions: 0.1 µM. The method in brief: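 HeLa cells expressing early-endosome GFP marker (16 h) given TAMRA-labelled peptide 100 nM for 3 h plus LysoTracker 50 nM; confocal imaging with Pearson correlation.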

Data set [12] concerns Mus musculus. The data set is described as follows: Protection against colistin-induced nephrotoxicity in C57BL/6 mouse model assessed as reduction in NGAL level at 1 mg/kg, ip administered once every other day measured after 7 days by IHC analysis. The data set is classed as functional, organism-based. The following applies: time 7.0 day. The method in brief:
as §3

Data set [13] concerns Mus musculus. Nature of the data set: Protection against […] C57BL/6 mouse model assessed as reduction in tubular damage at 1 mg/kg, ip administered thrice a week prior to induction of bilateral ischemia-reperfusion injury measured after 6 days by IHC analysis. Type of data set: functional, organism-based. As to conditions: time 6.0 day.
Data set [14] in a line: Drug localization in cytosol of human HeLa cells at 100 nM incubated for 3 hrs in presence of CCCP by NAO probe based analysis. Type of data set: ADME, subcellular. The following applies: 0.1 µM. The essentials: as §2

The source made the active and inactive calls. The rule behind the calls is not given here. Where a SMILES comes first, the peptide text is derived from it. Bridges are numbered along the chain shown (N, C = ends). Roman numbers before positions name the chains, in order. [ ]: non-standard residue; d: D form. The star is where a group is joined. 5TAMRA = CN(C)c1ccc2c(c1)Oc1cc(N(C)C)ccc1C21OC(=O)c2cc(C(=O)*)ccc21; Cha = N[C@@H](CC1CCCCC1)C(=O)O

In the case of `CC(=O)N[C@@H](CC1CCCCC1)C(=O)N[C@H]1CSSC[C@@H](C(=O)N[C@@H](CCCNC(=N)N)C(N)=O)NC(=O)[C@H](CC2CCCCC2)NC(=O)[C@H](CCCNC(=N)N)NC(=O)[C@H](CCCNC(=N)N)NC(=O)[C@H](CC2CCCCC2)NC(=O)[C@H](CC(C)C)NC(=O)[C@H](CCCNC(=N)N)NC(=O)[C@@H](NC(=O)[C@H](CC2CCCCC2)NC(=O)c2ccc3c(c2)C(=O)OC32c3ccc(N(C)C)cc3Oc3cc(N(C)C)ccc32)CSSC[C@@H](C(=O)N[C@@H](CCCNC(=N)N)C(N)=O)NC(=O)[C@H](CC2CCCCC2)NC(=O)[C@H](CCCNC(=N)N)NC(=O)[C@H](CCCNC(=N)N)NC(=O)[C@H](CC2CCCCC2)NC(=O)[C@H](CC(C)C)NC(=O)[C@H](CCCNC(=N)N)NC1=O` (I: Ac-[Cha]CRL[Cha]RR[Cha]CR-NH2 / II: 5TAMRA-[Cha]CRL[Cha]RR[Cha]CR-NH2; disulfide I:2-II:9, I:9-II:2), the result in the data set on Mus musculus [1], in the data set with Mus musculus [2], in the data set on Epithelial cell, in the data set on Mus musculus [3], in the data set with Mus musculus [4] and with Mus musculus [5] was Active. Moreover, the outcome in the data set with Mus musculus [6], with Mus musculus [7], in the data set on Mus musculus [9], in the data set on HeLa, with Mus musculus [10] and in the data set on Mus musculus [12] was Active. The outcome in the data set with Mus musculus [13] was Active. Also, the results for the Drug uptake result in data set [8], in [11] and in data set [14] were “Active”, “Not Active” and “Active”, respectively. Besides, the inhibition entry in the data set on Mitochondria was “Dose-Dependent Effect”.

The values above are taken from ChEMBL document CHEMBL5634162, “Cyclohexylalanine-Containing α-Helical Amphipathic Peptide Targets Cardiolipin, Rescuing Mitochondrial Dysfunction in Kidney Injury” (J Med Chem, 2024).
